Laboratory results from article PMC5992617 (ACS chemical biology, 2017).
Where two headings read alike, the source gives them in different places. Blank lines part the entries; values can stand above or below the molecule they belong to. Where no end group is shown, it is not given here. FAM = fluorescein amidite

Assays:
[1] = system: Rev1^−/− mouse embryonic fibroblasts (MEFs); assay: Clonogenic survival assay in Rev1−/− MEFs with cisplatin; format: cell-based; settings: cisplatin 0.6 μM alone
Outline: (§1)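 Wild-type or Rev1⁻/⁻ mouse embryonic fibroblasts in DMEM with 10% FBS and 1% penicillin/streptomycin at 37°C, 5% CO₂. Seeded at 600 cells/well and left overnight. […] Colonies of ≥40 cells Coomassie-counted and expressed relative to DMSO controls. Two experiments, each in triplicate.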

[2] = system: HPRT gene mutation frequency in HT1080 cells; assay: HPRT mutagenesis assay in HT1080 cells; format: cell-based, human; settings: cisplatin alone 0.6 μM
[3] = system: HT1080 cells; assay: Clonogenic survival assay in HT1080 cells with cisplatin; format: cell-based, human; settings: cisplatin 0.6 μM, 4 or 5 1.5 μM, alone
Outline: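 HT1080 cells in RPMI 1640 with 10% FBS and 1% penicillin/streptomycin at 37°C, 5% CO₂. Seeded at 600 cells/well in 6-well plates and left overnight. […] Fixed in methanol/acetic acid and Coomassie-stained. Colonies of ≥40 cells counted relative to DMSO controls; Student t-test.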

[4] = system: wild-type (WT) mouse embryonic fibroblasts (MEFs); assay: Clonogenic survival assay in WT MEFs with cisplatin; format: cell-based; settings: cisplatin 0.6 μM, 4 or 5 1.5 μM, alone
Outline: as §1

[5] = biological target: T1, C-terminal domain from human Rev1 (Rev1-CT) (human, UniProt Q9UBZ9 1158-1251); assay: fluorescence polarisation
T1 sequence (looked up): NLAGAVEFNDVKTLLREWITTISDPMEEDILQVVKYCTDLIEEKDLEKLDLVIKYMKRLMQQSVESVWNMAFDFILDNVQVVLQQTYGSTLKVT

[6] = biological target: T1, C-terminal domain from human Rev1 …; assay: fluorescence polarisation; remark: listed apart in the source
[7] = biological target: T1, C-terminal domain from human Rev1 …; assay: SEC

Molecule: N.N.[Cl][Pt][Cl] [cisplatin]
Sensitivity of Rev1−/− MEFs to cisplatin compared with WT MEFs [1]: significantly more sensitive | Increase in HPRT mutations compared to non-treated cells [2]: approximately 1.9 fold | Colony formation of HT1080 cells, single agent [3]: minimal effect on colony formation | Clonogenic growth of WT MEFs, single agent [4]: minimal effect on clonogenic growth

IC50 [5]: 6.6 ± 0.1 µM | IC50 [6]: 7.3 ± 1.4 µM
Molecule: EMSHKKSFFDKKRSER (peptide, UniProt Q9UBT6 560-575, looked up) [unlabeled Polκ-RIR]

binding result [7]: binds
Molecule: {FAM}-EMSHKKSFFDKKRSER (peptide, UniProt Q9UBT6 560-575, looked up)
